According to paper PMC4862007 (Cell metabolism, 2015):

Target: T1, ABHD5 / PLIN1 (luciferase complementation) (Mus musculus, UniProt Q9DBL9)
T1 sequence (Q9DBL9 1-351): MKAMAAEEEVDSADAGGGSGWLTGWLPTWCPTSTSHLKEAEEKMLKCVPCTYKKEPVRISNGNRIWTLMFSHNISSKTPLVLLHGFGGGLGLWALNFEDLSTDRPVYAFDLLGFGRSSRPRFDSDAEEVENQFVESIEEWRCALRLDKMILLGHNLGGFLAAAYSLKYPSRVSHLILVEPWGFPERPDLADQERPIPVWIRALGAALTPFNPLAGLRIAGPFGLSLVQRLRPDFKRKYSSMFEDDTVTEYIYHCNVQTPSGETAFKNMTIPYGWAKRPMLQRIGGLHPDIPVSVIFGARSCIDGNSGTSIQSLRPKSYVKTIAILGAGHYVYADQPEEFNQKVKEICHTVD
T1 sequence (Q8CGN5 1-517 partner): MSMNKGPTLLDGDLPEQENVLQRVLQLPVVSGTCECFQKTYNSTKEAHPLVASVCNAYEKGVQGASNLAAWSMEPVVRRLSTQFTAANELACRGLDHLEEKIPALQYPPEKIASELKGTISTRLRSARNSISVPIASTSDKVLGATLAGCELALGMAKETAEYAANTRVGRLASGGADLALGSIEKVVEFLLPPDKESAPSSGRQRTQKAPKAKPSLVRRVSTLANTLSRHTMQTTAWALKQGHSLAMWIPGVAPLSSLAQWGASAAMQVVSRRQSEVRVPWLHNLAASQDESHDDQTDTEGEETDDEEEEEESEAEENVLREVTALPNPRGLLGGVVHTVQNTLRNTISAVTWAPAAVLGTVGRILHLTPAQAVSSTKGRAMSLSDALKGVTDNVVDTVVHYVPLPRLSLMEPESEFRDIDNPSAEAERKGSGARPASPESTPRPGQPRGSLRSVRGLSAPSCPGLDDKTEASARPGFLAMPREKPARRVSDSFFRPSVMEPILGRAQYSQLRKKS
Test: luciferase complementation, disruption of ABHD5-PLIN1 binding
Type: biochemical
Details: mixed 293T lysates, 4 h, room temperature; n=8
How it was run: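 Lysates are prepared separately from transfected 293T cells and equal amounts of each are combined. Test compound is added in DMSO, with a DMSO vehicle control. After 4 h at room temperature, complementation is read as luciferase activity.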

Row | IC50 | SMILES
1 | 510 ± 60 nM | Cc1ccc2c(CC(=O)N3CCN(S(=O)(=O)c4ccc5c(c4)OCCO5)CC3)coc2c1 [SR-4559]
2 | 200 ± 30 nM | CCCCNC(=O)Nc1ccc2c(c1)N(C)C(=O)c1ccccc1S2 [SR-4995]
